Reference: ChEMBL document CHEMBL4028836, “Optimization of M4 positive allosteric modulators (PAMs): The discovery of VU0476406, a non-human primate in vivo tool compound for translational pharmacology” (Bioorg Med Chem Lett, 2017)

Assays:
[1] = molecular target: T1, Muscarinic acetylcholine receptor M4 (Homo sapiens) (UniProt P08173); assay: Positive allosteric modulation of human M4 receptor expressed in CHO cells coexpressing Gqi5 assessed as increase in acetylcholine-induced calcium mobilization relative to acetylcholine; assay type: functional, cell-based
T1 sequence (whole entry): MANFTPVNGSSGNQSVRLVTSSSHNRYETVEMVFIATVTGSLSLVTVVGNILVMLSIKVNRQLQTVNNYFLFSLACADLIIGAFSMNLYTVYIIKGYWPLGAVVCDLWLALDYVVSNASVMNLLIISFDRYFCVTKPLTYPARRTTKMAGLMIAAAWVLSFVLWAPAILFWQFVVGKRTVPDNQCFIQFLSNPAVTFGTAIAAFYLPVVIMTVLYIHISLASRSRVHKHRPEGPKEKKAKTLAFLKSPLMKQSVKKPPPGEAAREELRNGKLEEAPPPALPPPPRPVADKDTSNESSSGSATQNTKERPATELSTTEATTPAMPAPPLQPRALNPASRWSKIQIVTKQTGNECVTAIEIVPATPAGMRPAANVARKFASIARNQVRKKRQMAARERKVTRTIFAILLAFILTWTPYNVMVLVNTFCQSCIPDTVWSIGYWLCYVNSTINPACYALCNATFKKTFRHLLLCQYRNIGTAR
Method in brief: (§1)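 Calcium mobilization in CHO cells expressing hM4 with Gqi5. Compound added in presence of a fixed EC20 concentration of acetylcholine. Values are means of three independent experiments, each run in triplicate.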

[2] = molecular target: T2, Muscarinic acetylcholine receptor M4 (Homo sapiens, UniProt P08173); assay: Positive allosteric modulation of human M4 receptor expressed in CHO cells coexpressing Gqi5 assessed as increase in acetylcholine-induced calcium mobilization; assay type: functional, cell-based; method in brief: as §1
T2 sequence (P08173 whole entry): T1 sequence (whole entry)

[3] = Ratio of unbound brain to plasma concentration in cynomolgus monkey at 145 MBq, iv measured at 2 hrs post dose by PET analysis; assay type: ADME, organism-based, Macaca fascicularis; settings: read-out: K(p,uu,brain)
Method in brief: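 Whole and regional brain distribution of total and calculated unbound drug in one cynomolgus monkey. PET after a single IV dose of [18F]-labelled compound (145 MBq), with about 2 h of data acquisition post-dose.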

[4] = Ratio of unbound CSF to plasma concentration in cynomolgus monkey at 145 MBq, iv measured at 2 hrs post dose by PET analysis; assay type: ADME, organism-based, Macaca fascicularis
[5] = Brain to plasma permeability coefficient, Kp of the compound in cynomolgus monkey at 145 MBq, iv measured at 2 hrs post dose by PET analysis; assay type: ADME, organism-based, Macaca fascicularis
Method in brief: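 PET study in one cynomolgus monkey given a single IV dose of [18F]-labelled compound (145 MBq), with roughly 2 hr of data acquisition after dosing. Whole and regional brain distribution of total and calculated unbound compound was determined.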

Cytochrome P450 1A2 = molecular target: T3, Cytochrome P450 1A2 (Homo sapiens, UniProt P05177); assay: Inhibition of CYP1A2 (unknown origin); assay type: ADME
T3 sequence (P05177 whole entry): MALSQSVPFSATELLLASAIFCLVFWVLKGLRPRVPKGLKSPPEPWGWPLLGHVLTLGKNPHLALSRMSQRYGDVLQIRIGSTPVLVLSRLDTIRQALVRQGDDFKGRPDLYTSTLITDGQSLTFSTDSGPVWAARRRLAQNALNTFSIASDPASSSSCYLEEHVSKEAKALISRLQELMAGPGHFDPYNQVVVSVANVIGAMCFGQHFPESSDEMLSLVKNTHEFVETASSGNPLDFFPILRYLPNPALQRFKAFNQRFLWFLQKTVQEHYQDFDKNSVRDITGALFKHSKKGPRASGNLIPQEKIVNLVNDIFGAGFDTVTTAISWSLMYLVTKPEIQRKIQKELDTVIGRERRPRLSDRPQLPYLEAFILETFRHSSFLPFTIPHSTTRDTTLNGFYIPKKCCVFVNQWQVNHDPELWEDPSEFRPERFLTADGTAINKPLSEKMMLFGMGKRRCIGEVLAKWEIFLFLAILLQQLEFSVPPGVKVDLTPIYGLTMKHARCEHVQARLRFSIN

Cytochrome P450 2C9 = Cytochrome P450 2C9 (Homo sapiens, UniProt P11712); assay: Inhibition of CYP2C9 (unknown origin); assay type: ADME
Rattus norvegicus [6] = assay: Volume of distribution at steady state […] in Sprague-Dawley rat at 0.1 to 1 mg/kg, iv; assay type: ADME, organism-based; settings: in vivo
Method in brief: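 IV pharmacokinetics in Sprague-Dawley rats at 0.1–1.0 mg/kg. CLp, elimination t½ and Vss derived.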

Cytochrome P450 2D6 = Cytochrome P450 2D6 (Homo sapiens, UniProt P10635); assay: Inhibition of CYP2D6 (unknown origin); assay type: ADME
[7] = Brain to plasma permeability coefficient, Kp of the compound in Sprague-Dawley rat at 0.1 to 0.2 mg/kg, iv measured at 0.25 hrs post dose; assay type: ADME, organism-based
Method in brief: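 Sprague-Dawley rats were dosed IV at 0.1–0.2 mg/kg, with brain and plasma sampled at 0.25 hr. Brain:plasma Kp was calculated, with Kp,uu where unbound fractions were available.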

Cytochrome P450 3A4 = Cytochrome P450 3A4 (Homo sapiens, UniProt P08684); assay: Inhibition of CYP3A4 (unknown origin); assay type: ADME
Rattus norvegicus [8] = assay: Elimination half-life in Sprague-Dawley rat at 0.1 to 1 mg/kg, iv; assay type: ADME, organism-based; settings: in vivo
[9] = Unbound plasma concentration in human; assay type: ADME, cell-free
[10] = Unbound plasma concentration in rat; assay type: ADME, cell-free

Cytochrome P450 2D6, sequence (P10635 whole entry): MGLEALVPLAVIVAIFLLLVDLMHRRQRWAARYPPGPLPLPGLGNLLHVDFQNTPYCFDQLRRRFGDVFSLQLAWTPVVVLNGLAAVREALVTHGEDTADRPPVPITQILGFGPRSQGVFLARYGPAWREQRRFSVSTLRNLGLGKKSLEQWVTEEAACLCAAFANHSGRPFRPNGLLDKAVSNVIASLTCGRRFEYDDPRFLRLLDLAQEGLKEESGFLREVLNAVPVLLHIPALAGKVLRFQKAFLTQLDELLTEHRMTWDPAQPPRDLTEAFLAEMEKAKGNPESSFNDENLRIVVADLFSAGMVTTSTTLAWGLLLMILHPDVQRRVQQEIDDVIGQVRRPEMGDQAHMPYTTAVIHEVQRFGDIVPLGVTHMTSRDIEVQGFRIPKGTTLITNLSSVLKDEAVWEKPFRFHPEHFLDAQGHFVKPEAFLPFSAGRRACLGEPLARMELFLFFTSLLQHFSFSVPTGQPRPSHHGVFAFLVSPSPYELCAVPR
Cytochrome P450 2C9, sequence (P11712 whole entry): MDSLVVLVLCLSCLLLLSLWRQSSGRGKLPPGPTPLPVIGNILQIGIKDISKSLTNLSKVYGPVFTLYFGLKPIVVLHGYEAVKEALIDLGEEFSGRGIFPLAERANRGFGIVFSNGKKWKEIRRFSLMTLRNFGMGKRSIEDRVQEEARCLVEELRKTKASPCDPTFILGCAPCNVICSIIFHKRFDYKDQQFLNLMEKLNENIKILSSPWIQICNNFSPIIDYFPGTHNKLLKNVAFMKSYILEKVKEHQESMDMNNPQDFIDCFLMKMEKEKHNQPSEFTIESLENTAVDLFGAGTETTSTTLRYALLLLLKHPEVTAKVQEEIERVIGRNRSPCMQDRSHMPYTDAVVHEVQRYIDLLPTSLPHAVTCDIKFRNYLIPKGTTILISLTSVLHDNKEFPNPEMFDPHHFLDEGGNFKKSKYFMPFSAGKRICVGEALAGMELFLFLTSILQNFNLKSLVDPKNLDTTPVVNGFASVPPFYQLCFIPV
Cytochrome P450 3A4, sequence (P08684 whole entry): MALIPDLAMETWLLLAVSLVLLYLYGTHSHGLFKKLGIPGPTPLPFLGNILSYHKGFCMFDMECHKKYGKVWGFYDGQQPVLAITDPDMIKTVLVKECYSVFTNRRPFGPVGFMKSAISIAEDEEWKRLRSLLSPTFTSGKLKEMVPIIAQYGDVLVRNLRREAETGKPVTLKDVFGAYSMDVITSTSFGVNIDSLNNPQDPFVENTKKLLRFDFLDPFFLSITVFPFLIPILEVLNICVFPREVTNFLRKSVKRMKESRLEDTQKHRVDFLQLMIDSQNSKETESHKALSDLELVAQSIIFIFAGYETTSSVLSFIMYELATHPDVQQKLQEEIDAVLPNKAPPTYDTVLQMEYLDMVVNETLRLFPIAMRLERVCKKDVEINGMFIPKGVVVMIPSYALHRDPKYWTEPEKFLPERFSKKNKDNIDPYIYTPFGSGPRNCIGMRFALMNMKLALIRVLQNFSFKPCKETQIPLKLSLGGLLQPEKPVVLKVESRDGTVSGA

| SMILES | %max [1] [%] | EC50 ([2]; read-out: EC50) [nM] | EC50 ([2]; read-out: pEC50 (converted)) [nM] | further results |
| --- | --- | --- | --- | --- |
| Cc1ncc(-c2ccc(CNC(=O)c3sc4nnc(C)c(C)c4c3N)cc2)cn1 | 65 | 230 | 214 | – |
| Cc1nnc2sc(C(=O)NCc3ccc(-c4cnccn4)cc3)c(N)c2c1C | 63 | 159 | – | – |
| Cc1nnc2sc(C(=O)NCc3ccc(-c4ccccn4)cc3)c(N)c2c1C | 75 | 232 | 214 | – |
| Cc1nnc2sc(C(=O)NCc3ccc(Br)cc3)c(N)c2c1C | 82 | 187 | 182 | – |
| Cc1nnc2sc(C(=O)NCc3ccc(-c4ccncc4F)cc3)c(N)c2c1C | 86 | 1720 | 1550 | – |
| Cc1cc(-c2ccc(CNC(=O)c3sc4nnc(C)c(C)c4c3N)cc2)cnc1F | 68 | 994 | – | – |
| COc1ncc(-c2ccc(CNC(=O)c3sc4nnc(C)c(C)c4c3N)cc2)cn1 | 91 | 84 | – | – |
| Cc1nnc2sc(C(=O)NCc3cccc(-c4ccccc4)c3)c(N)c2c1C | 41 | 1650 | – | – |
| Cc1nnc2sc(C(=O)NCc3ccccc3Br)c(N)c2c1C | 31 | > 10000 | – | – |
| Cc1nnc2sc(C(=O)NCc3ccc(-c4cccnc4[18F])cc3)c(N)c2c1C | – | – | – | Kp uu at 2 h [3]: 1.1; Kp uu at 2 h [4]: 1; Kp [5]: 0.75 |
| Cc1nnc2sc(C(=O)NCc3ccc(-c4ccc(F)nc4)cc3)c(N)c2c1C | 79 | 64 | – | IC50 (Cytochrome P450 1A2): 790 nM; IC50 (Cytochrome P450 2C9): 26000 nM; Vdss (Rattus norvegicus [6]): 0.6 L/kg; IC50 (Cytochrome P450 2D6): > 30000 nM; Kp [7]: 0.13; IC50 (Cytochrome P450 3A4): 25000 nM; beta t1/2 (Rattus norvegicus [8]): 28.8 min; fraction unbound [9]: 0.023; fraction unbound [10]: 0.004 |
